Assay results as given in ChEMBL document CHEMBL1131326, “Design, synthesis, and antiviral evaluations of 1-(substituted benzyl)-2-substituted-5,6-dichlorobenzimidazoles as nonnucleoside analogues of 2,5,6-trichloro-1-(beta-D-ribofuranosyl)benzimidazole” (J Med Chem, 1998).

Assays:
Human alphaherpesvirus 1 = experiment: Antiviral activity against herpes simplex virus type-1 (HSV-1); assay type: functional, organism-based
How it was run: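 BSC-1 cells (10 000/well, MEM(E) + 10% calf serum) incubated overnight, then given drug in quadruplicate plus HSV-1 KOS at 100 pfu/well; 3 days at 37 °C. ELISA with HRP-conjugated rabbit anti-HSV-1 antibody, TMB substrate, stopped with H₂SO₄, absorbance at 450 and 570 nm; IC50 by regression of % absorbance reduction vs log concentration.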

HFF = experiment: Visual cytotoxicity scored on HFF cells at a time of HCMV plaque enumeration; assay type: functional, cell-based; conditions: Homo sapiens
How it was run: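 Cytotoxicity in stationary HFF cells scored by microscopic inspection of cells not affected by virus, at time of HCMV plaque enumeration, in the plaque-assay plates.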

Human betaherpesvirus 5 [1] = experiment: Compound was tested for antiviral activity against human cytomegalovirus (HCMV) by plaque reduction assay; assay type: functional, organism-based
How it was run: (§1)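 HFF monolayers infected with about 100 pfu/cm² of HCMV Towne (isolate Po); after adsorption, compound in growth medium added to duplicate wells at four to eight concentrations.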

KB = experiment: Inhibition of KB cell growth determined by quadruplicate assays; assay type: functional, cell-based; conditions: Homo sapiens
How it was run: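 KB cells seeded at 3000-5000/well, overnight at 37 °C, then compound in quadruplicate at six to eight concentrations for 48 h (about two doublings) in CO₂. Cells fixed in 95% ethanol, stained with 0.1% crystal violet, dye eluted with acidified ethanol and read at 570 nm; IC50 by regression vs log concentration.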

CEM-SS [2] = experiment: Cytotoxicity against CEM-SS cells in terms of incorporation of [3H]dThd; assay type: functional, cell-based; conditions: Homo sapiens
How it was run: (§2)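 DNA synthesis in CEM-SS cells measured as uptake of [³H]dThd into total acid-precipitable material; results averaged from duplicate experiments.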

[3] = tested on: Human immunodeficiency virus 1; experiment: Activity against HIV-1 by syncytial plaque assay performed in duplicate using CEM-SS cells; assay type: functional, organism-based; conditions: Human immunodeficiency virus 1, CEM-SS
How it was run: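 Syncytial plaque assay: poly-L-lysine-adherent CEM-SS cells infected with HIV-1 strain IIIB with or without compound at selected concentrations; syncytial plaques counted at 30-fold magnification 7 days postinfection; duplicate. IC50 from linear regression of percent inhibition against log concentration.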

Human betaherpesvirus 5 [4] = experiment: Antiviral activity against human cytomegalovirus (HCMV) by plaque reduction assay; assay type: functional, organism-based; how it was run: as §1
[5] = Compound was tested for antiviral activity against HIV resistant to TIBO A-17; assay type: functional, Human immunodeficiency virus 1
How it was run: (§3)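 Syncytial plaque assay in duplicate sets on CEM-SS cells made adherent with poly-L-lysine. Virus was the A17 HIV-1 variant, resistant to nonnucleoside RT inhibitors including TIBO, or HIV-2, both from the AIDS Research and Reference Program. Infection was in the presence or absence of compound; syncytial plaques were counted at 30-fold magnification 7 days postinfection. IC50 came from linear regression of percent inhibition against log concentration.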

[6] = (§4) Compound was tested for antiviral activity against matched pairs of HIV-1 resistant to AZT; assay type: functional, Human immunodeficiency virus 1
How it was run: (§5)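 Matched clinical pairs of AZT-sensitive and AZT-resistant HIV-1 (C-691/G762 or H-112/G910, depending on compound series) were tested by syncytial plaque assay in duplicate sets on poly-L-lysine-adherent CEM-SS cells. Syncytial plaques were counted at 30-fold magnification 7 days postinfection. IC50 came from regression of percent inhibition versus log concentration, averaged over duplicate experiments.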

[7] = tested on: Human immunodeficiency virus 2; experiment: Compound was tested for antiviral activity against HIV-2; assay type: functional, organism-based
[8] = (§6) Compound was tested for antiviral activity against matched pairs of HIV-1 sensitive to AZT; assay type: functional, Human immunodeficiency virus 1
CEM-SS [9] = experiment: Compound was tested for activity against HIV-1 by syncytial plaque assay performed in duplicate using CEM-SS cells; assay type: functional, cell-based; conditions: Homo sapiens
How it was run: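 CEM-SS cells made adherent with poly-L-lysine, infected with HIV-1 strain IIIB with or without selected compound concentrations; duplicate sets. Syncytial plaques counted at 30-fold magnification 7 days post-infection. Percent inhibition regressed linearly against log concentration to give IC50; zidovudine positive control in all assays. Values averaged over duplicate or triplicate experiments.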

[10] = (§7) Compound was tested for antiviral activity against HIV-1 resistant to TIBO A-17; assay type: functional, Human immunodeficiency virus 1; how it was run: as §3
[11] = tested on: Human immunodeficiency virus 1; experiment: as §7; assay type: functional, organism-based; how it was run: as §3
[12] = tested on: Human immunodeficiency virus 2; experiment: Compound was tested for antiviral activity against HIV-2
[13] = tested on: Human immunodeficiency virus 1; experiment: as §4; assay type: functional, organism-based; how it was run: as §5
[14] = tested on: Human immunodeficiency virus 1; experiment: as §6; assay type: functional, organism-based; how it was run: as §5
[15] = tested on: Human immunodeficiency virus 1; experiment: Compound was tested for antiviral activity against HIV-1 resistant to AZT; assay type: functional, organism-based; how it was run: as §5
[16] = tested on: Human immunodeficiency virus 1; experiment: Compound was tested for antiviral activity against HIV-1 sensitive to AZT; assay type: functional, organism-based; how it was run: as §5
CEM-SS [17] = experiment: Compounds were tested for cytotoxicity against CEM-SS cells in terms of incorporation of [3H]dThd; assay type: functional, cell-based; conditions: Homo sapiens; how it was run: as §2

Row | Structure (SMILES) | IC50 (Human alphaherpesvirus 1) | IC50 (HFF) | IC50 (Human betaherpesvirus 5 [1]) | IC50 (KB) | IC50 (CEM-SS [2]) | IC50 [3] | IC50 (Human betaherpesvirus 5 [4]) | IC50 [5] | IC50 [6] | IC50 [7] | IC50 [8] | IC50 (CEM-SS [9]) | IC50 [10] | IC50 [11] | IC50 [12] | IC50 [13] | IC50 [14] | IC50 [15] | IC50 [16] | IC50 (CEM-SS [17])
1 | Clc1cc2nc(NC3CC3)n(Cc3ccccc3)c2cc1Cl | > 100 µM | 33 µM | 18 µM | 60 µM |  |  |  |  |  |  |  |  |  |  |  |  |  |  |  | 
2 | O=[N+]([O-])c1ccc(Cn2c(Br)nc3cc(Cl)c(Cl)cc32)cc1 |  | > 100 µM |  | 40 µM | > 100 µM | 14 µM | > 100 µM | 11 µM | 6.9 µM | 66 µM | 11 µM |  |  |  |  |  |  |  |  | 
3 | Clc1ccc(Cn2c(Cl)nc3cc(Cl)c(Cl)cc32)cc1 | > 100 µM | > 100 µM |  | > 100 µM | > 100 µM |  | > 100 µM |  | 255 µM | > 30 µM | 30 µM | 9.1 µM | 19 µM |  |  |  |  |  |  | 
4 | Fc1ccc(Cn2c(Cl)nc3cc(Cl)c(Cl)cc32)cc1 | > 100 µM | > 100 µM |  | > 100 µM | > 100 µM | 37 µM | > 100 µM |  |  |  |  |  |  | 19 µM | > 30 µM |  |  |  |  | 
5 | O=[N+]([O-])c1cccc(Cn2c(Br)nc3cc(Cl)c(Cl)cc32)c1 |  | > 100 µM |  | 150 µM | > 100 µM | 5.3 µM | > 100 µM |  |  | 28 µM |  |  |  | 1 µM |  | 11 µM | 8.7 µM |  |  | 
6 | Cc1cccc(Cn2c(Cl)nc3cc(Cl)c(Cl)cc32)c1 | > 100 µM | > 100 µM |  | > 100 µM | > 100 µM | 14 µM | > 100 µM |  | 13 µM | > 30 µM | 37 µM |  | 16 µM |  |  |  |  |  |  | 
7 | Cc1cccc(Cn2c(Br)nc3cc(Cl)c(Cl)cc32)c1 |  | > 100 µM |  |  | > 100 µM | 3.5 µM | > 100 µM |  |  | 143 µM |  |  |  | 17 µM |  |  |  | 9 µM | 8.7 µM | 
8 | Cc1cn([C@H]2C[C@H](N=[N+]=[N-])[C@@H](CO)O2)c(=O)[nH]c1=O [ZIDOVUDINE] |  |  |  |  |  |  |  |  |  |  |  | 0.0026 µM |  |  |  |  |  |  |  | 1.9 µM
